From ChEMBL document CHEMBL1287780, “Discovery of 1H-benzo[d][1,2,3]triazol-1-yl 3,4,5-trimethoxybenzoate as a potential antiproliferative agent by inhibiting histone deacetylase” (Bioorg Med Chem, 2010)

What was measured:
KB = assay: Antiproliferative activity against human KB cells after 72 hrs by methylene blue staining; assay type: functional, cell-based
Method in brief: (§1)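 Log-phase cells kept in RPMI-1640 with 5% fetal bovine serum, seeded at 5000 cells/mL/well, then exposed to a range of drug concentrations for 72 h. Growth read by methylene blue dye assay. IC50, the concentration giving 50% growth inhibition relative to untreated control, derived graphically. Doxorubicin served as positive control.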

NCI-H460 = assay: Antiproliferative activity against human H460 cells after 72 hrs by methylene blue staining; assay type: functional, cell-based; conditions: NCI-H460, 72 h; method in brief: as §1
MKN-45 = assay: Antiproliferative activity against human MKN45 cells after 72 hrs by methylene blue staining; assay type: functional, cell-based; conditions: MKN-45, 72 h; method in brief: as §1
Histone deacetylase = assay: Inhibition of human HDAC after 30 mins; assay type: protein assay

Structure (SMILES)	IC50 (KB)	IC50 (NCI-H460)	IC50 (MKN-45)	IC50 (Histone deacetylase)
COc1cc(OC)cc(C(=O)n2nnc3ccccc32)c1	434 nM	491 nM	419 nM	
O=C(c1ccc(O)cc1)n1nnc2ccccc21	577 nM	662 nM	385 nM	
O=C(c1cc(O)c(O)c(O)c1)n1nnc2ccccc21	392 nM	332 nM	334 nM	
COc1ccc(C(=O)n2nnc3ccccc32)cc1	501 nM	662 nM	500 nM	
O=C(c1ccccc1)n1nnc2ccccc21	666 nM	750 nM	668 nM	
COc1cc(C(=O)n2nnc3ccccc32)cc(OC)c1OC	291 nM	480 nM	275 nM	
COc1cccc2c1C(=O)c1c(O)c3c(c(O)c1C2=O)C[C@@](O)(C(=O)CO)C[C@@H]3O[C@H]1C[C@H](N)[C@H](O)[C@H](C)O1 [DOXORUBICIN]	0.23 nM	0.38 nM		
COc1ccc2nnn(OC(=O)c3ccccc3)c2c1	209 nM	295 nM	206 nM	
O=C(c1cc(O)cc(O)c1)n1nnc2ccccc21	575 nM	559 nM	521 nM	

Now from value to molecule:

IC50 (KB)	IC50 (NCI-H460)	IC50 (MKN-45)	IC50 (Histone deacetylase)	Structure (SMILES)
97 nM	95 nM	93 nM		COc1ccc(C(=O)On2nnc3ccc(OC)cc32)cc1
18 nM	41 nM	17 nM	> 100000 nM	O=C(On1nnc2ccccc21)c1cc(O)c(O)c(O)c1
88 nM	98 nM	49 nM		O=C(On1nnc2ccccc21)c1ccc(O)cc1
1.2 nM	2.4 nM	1.5 nM	9400 nM	COc1cc(C(=O)On2nnc3ccccc32)cc(OC)c1OC
11 nM	23 nM	8 nM	58100 nM	COc1ccc2nnn(OC(=O)c3cc(OC)c(OC)c(OC)c3)c2c1
43 nM	52 nM	39 nM	73100 nM	COc1ccc(C(=O)On2nnc3ccccc32)cc1
104 nM	195 nM	97 nM		O=C(On1nnc2ccccc21)c1ccccc1
149 nM	216 nM	184 nM		COc1ccc2nnn(OC(=O)c3ccc(O)cc3)c2c1
35 nM	80 nM	36 nM	87500 nM	COc1cc(OC)cc(C(=O)On2nnc3ccc(OC)cc32)c1
81 nM	117 nM	36 nM		COc1ccc2nnn(OC(=O)c3cc(O)c(O)c(O)c3)c2c1
37 nM	42 nM	30 nM	61100 nM	COc1cc(OC)cc(C(=O)On2nnc3ccccc32)c1
67 nM	52 nM	28 nM		O=C(On1nnc2ccccc21)c1cc(O)cc(O)c1
153 nM	195 nM	93 nM		COc1ccc2nnn(OC(=O)c3cc(O)cc(O)c3)c2c1
